Data set [1] deals with Xenopus laevis. The experiment in a line: Anesthetic effect on Xenopus laevis tadpole assessed as loss of startle reflex after 30 mins. The data set is classed as functional, organism-based. The following applies: 0.5 h. A digest of the protocol:
(§1)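 Xenopus tadpoles in groups of 10, in 30 mL pond water containing a range of compound concentrations, incubated 30 min to equilibrate. Water was then replaced with fresh pond water and recovery followed over 24 h.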

The target of data set [2] is T1, GABA-A receptor; alpha-1/beta-2/gamma-2 (Rattus norvegicus) (UniProt P18508+P62813+P63138). The experiment in a line: Activation of rat alpha-1-beta-2-gamma-2L expressed in HEK293 cells assessed as potentiation of GABA-induced current at 0.3 to 3 uM by electrophysiological assay relative to control. The data set is classed as cell-based.
Data set [3] addresses T1, GABA-A receptor; alpha-1/beta-2/gamma-2 (Rattus norvegicus). Description: Activation of rat alpha-1-beta-2-gamma-2L expressed in HEK293 cells at 30 uM by electrophysiological assay. The data set is classed as cell-based.
Data set [4] is filed under the species Equus caballus. Description: Binding affinity to horse spleen apoferritin using 1-AMA by fluorescence competition assay. A digest of the protocol:
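HSAF 7 μM with 7 μM 1-aminoanthracene in pH 7.4 PBS, titrated with compound 0–110 μM. Excitation 380 nm, emission 400–800 nm, baseline-corrected. Variable-slope Hill fit gave IC50 and Hill slope; KD obtained by Cheng–Prusoff correction for the 1-AMA competitor.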

For data set [5], the system named is Xenopus laevis. Description: Anesthetic effect on Xenopus laevis tadpole assessed as loss of spontaneous motion measured for 30 seconds after 30 mins. Type of data set: functional, organism-based. Particulars: 0.5 h. In a few lines:
as §1

The species entered for data set [6] is Equus caballus. The experiment in a line: Binding affinity to horse spleen apoferritin by isothermal titration calorimetry. A digest of the protocol:
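Sequential titrations were linked and corrected with ligand-into-buffer, buffer-into-protein and buffer-into-buffer controls. Heats were fitted to a single binding-site class, Hill slope fixed at 1; mean with 95% CI.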
(In general: Isothermal titration calorimetry measures the heat released or taken up as one component is titrated into another.)

Data set [7] is described as follows: Binding affinity to horse spleen apoferritin using 1-AMA by fluorescence competition method.
Data set [8] can be described thus: Chemical stability of the compound assessed as half life in presence of UV irradiation. Type of data set: physicochemical. A digest of the protocol: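 A 160 μM solution in distilled water in a 1 cm quartz cuvette was irradiated at 350 nm for 30 min. UV spectra were taken every 3 min to follow loss of the diazirine peak (368 nm); t1/2 reported with 95% CI.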

Data set [9] is described as follows: Solubility of the compound in water. Type of data set: physicochemical. A digest of the protocol:
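Extinction coefficient of the 368 nm diazirine band determined in methanol at known concentration; maximal concentration in distilled water then calculated from UV absorbance using that coefficient.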

Converted amounts (≈) assume the structure as drawn. The source made the active and inactive calls. The rule behind the calls is not given here.

The values that follow come from ChEMBL document CHEMBL1212823, “m-Azipropofol (AziPm) a photoactive analogue of the intravenous general anesthetic propofol” (J Med Chem, 2010).

By EC50 is commonly meant the concentration at which the effect is half-maximal. The term Kd denotes the equilibrium constant for the complex coming apart. Lower therefore signals higher affinity. A word on the half-life: it is how long it takes for the measured level to halve. One may read the solubility as the dissolved amount per volume that the medium holds.

Turning to `CC(C)c1cccc(C(C)C)c1O` [PROPOFOL], the figures for the EC50 in the data set with Xenopus laevis [1] and in the data set with Xenopus laevis [5] were 2800 nM and 1100 nM, respectively. In addition, the fold change (FC) in [2] was determined as 9.3. In data set [3], the result was Active. Moreover, the Activity was 12 µM in the data set listed under Equus caballus [4] and 4.8 µM in the data set filed under Equus caballus [6]. For the same compound, binding in data set [7] was put at a Kd of 10000 nM.

Regarding `CC(C)c1ccc(C2(C(F)(F)F)N=N2)cc1O`, the results for the EC50 in the data set on Xenopus laevis [1] and in the data set with Xenopus laevis [5] were 3100 nM and 1100 nM, respectively. The fold change (FC) in data set [2] is 1.7. The outcome in [3] was inactive. In addition, the results for the Activity in the data set filed under Equus caballus [4] and in the data set listed under Equus caballus [6] were 23 µM and 21 µM, respectively. In addition, the half-life in data set [8] is 34 min. Further, the concentration in solution in data set [9] (solubility) was 185 µM (≈ 45.2 µg/mL). The Kd in data set [7] was determined as 19000 nM.
